The values below come from ChEMBL document CHEMBL4014272, “Design, synthesis, biological evaluation, molecular docking and QSAR studies of 2,4-dimethylacridones as anticancer agents” (Eur J Med Chem, 2017).

Each structure is given as a SMILES string. pIC50: −log10 of the molar value.

A word on the pIC50: it is the negative decadic logarithm of the IC50, by convention in mol/L. A higher pIC50 goes with a low IC50. The inhibition is the percentage by which the read-out fell short of the control. A higher inhibition goes with a response far below the control.

The target in series [1] is ATP-dependent translocase ABCB1 (Homo sapiens, UniProt P08183). Kind of series: Inhibition of ABCB1 in human MCF7/ADR cells assessed as potentiation of vinblastine-induced cytotoxicity at IC10 after 7 days by SRB assay relative to vinblastine alone. It counts as cell-based. The settings on record: 168 h. Put shortly:
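Doxorubicin-maintained MCF-7/ADR cells given vinblastine (0-100 nM, continuous 7 days per results text; methods state 0-15 nM for 48 h) alone or with modulator at its IC10. Survival by SRB versus ethanol vehicle control; vinblastine IC50 with modulator compared to vinblastine alone; triplicates averaged.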
A general note: In SRB staining, fixed cells bind dye roughly in proportion to their protein.

Another series relates to NCI/ADR-RES. Kind of series: Growth inhibition of human MCF7/ADR cells after 48 hrs by SRB assay. Format: functional, cell-based. In short, it runs like this: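 Doxorubicin-selected MCF-7/ADR cells maintained under doxorubicin, grown in RPMI 1640 with glutamine and 10% fetal calf serum, 37 °C, 5% CO2. Log-phase cells plated, attached 24 h, exposed to varying compound concentrations for 48 h; ethanol vehicle controls. Survival by SRB absorbance versus control; triplicate readings averaged for IC50.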

Another series has as its target ABCB1 (P-glycoprotein) (Homo sapiens, UniProt P08183). Kind of series: Displacement of [3H]-azidopine from ABCB1 in human KBV1 cell membranes at IC50 incubated for 20 mins in dark followed by irradiation of UV-light measured after 20 mins by SDS-PAGE based autoradiography relative to control. As to conditions: probe [3H]-azidopine; call rule not given here.
The next series deals with MCF7. Kind of series: Growth inhibition of human MCF7 cells after 48 hrs by SRB assay. It counts as functional, cell-based. The settings on record: MCF7, 48 h. Put shortly:
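MCF-7 cells in RPMI 1640 with glutamine and 10% fetal calf serum, 37 °C, 5% CO2. Log-phase cells plated, attached 24 h, then exposed to varying compound concentrations for 48 h; ethanol vehicle controls. Survival by SRB, absorbance 540 nm versus control; each dilution in triplicate, IC50 from mean of triplicates.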

Sequence of ATP-dependent translocase ABCB1 (P08183 whole entry): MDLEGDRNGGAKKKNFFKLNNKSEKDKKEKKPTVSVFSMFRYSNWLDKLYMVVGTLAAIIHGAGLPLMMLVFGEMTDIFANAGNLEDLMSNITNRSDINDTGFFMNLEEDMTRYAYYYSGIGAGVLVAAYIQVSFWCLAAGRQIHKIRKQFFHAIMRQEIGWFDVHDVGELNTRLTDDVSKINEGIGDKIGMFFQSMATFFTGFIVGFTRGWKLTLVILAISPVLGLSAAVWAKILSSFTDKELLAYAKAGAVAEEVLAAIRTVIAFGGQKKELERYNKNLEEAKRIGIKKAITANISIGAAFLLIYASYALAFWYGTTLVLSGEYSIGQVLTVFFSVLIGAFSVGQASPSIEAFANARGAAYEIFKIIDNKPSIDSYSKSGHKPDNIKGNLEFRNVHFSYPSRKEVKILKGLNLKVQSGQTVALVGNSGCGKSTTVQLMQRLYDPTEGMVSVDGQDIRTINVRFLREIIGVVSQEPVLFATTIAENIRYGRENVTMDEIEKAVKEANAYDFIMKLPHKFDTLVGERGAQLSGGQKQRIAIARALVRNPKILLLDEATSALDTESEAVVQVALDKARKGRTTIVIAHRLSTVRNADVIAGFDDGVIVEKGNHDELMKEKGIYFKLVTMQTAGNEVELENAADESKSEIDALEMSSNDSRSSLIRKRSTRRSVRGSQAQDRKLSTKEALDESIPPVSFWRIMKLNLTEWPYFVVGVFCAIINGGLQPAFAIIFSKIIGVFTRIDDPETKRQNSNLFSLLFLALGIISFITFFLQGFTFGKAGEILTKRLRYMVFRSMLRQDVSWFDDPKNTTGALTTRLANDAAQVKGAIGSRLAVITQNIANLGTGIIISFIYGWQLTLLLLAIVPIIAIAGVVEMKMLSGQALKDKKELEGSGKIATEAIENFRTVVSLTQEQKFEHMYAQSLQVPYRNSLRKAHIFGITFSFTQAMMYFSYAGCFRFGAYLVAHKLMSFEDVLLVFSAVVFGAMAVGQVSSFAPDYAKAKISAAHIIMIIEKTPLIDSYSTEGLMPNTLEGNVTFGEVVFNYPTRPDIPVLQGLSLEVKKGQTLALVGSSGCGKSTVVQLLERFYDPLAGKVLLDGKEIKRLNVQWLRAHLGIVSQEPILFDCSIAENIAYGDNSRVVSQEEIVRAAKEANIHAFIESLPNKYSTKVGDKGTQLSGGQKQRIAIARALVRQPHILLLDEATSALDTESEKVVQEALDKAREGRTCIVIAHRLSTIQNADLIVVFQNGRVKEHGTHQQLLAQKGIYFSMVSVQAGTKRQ
Sequence of ABCB1 (P-glycoprotein) (P08183 whole entry): as above

In the case of `Cc1cc(C)c2c(c1)c(=O)c1ccccc1n2CCCCN(CCO)CCO`, the “inhibition (INH)” value in series [1] is given as “Active”. Moreover, the results for the pIC50 in the series with NCI/ADR-RES and in the series with MCF7 were 5.28 and 5.40, respectively. The inhibition at 20 min on ABCB1 (P-glycoprotein) is 55%.
As for `Cc1cc(C)c2c(c1)c(=O)c1ccccc1n2CCCCN1CCCCC1`, the negative logarithm of the IC50 (pIC50) with NCI/ADR-RES is 4.44; in the series with MCF7, 4.52. Also, at ABCB1 (P-glycoprotein), the inhibition at 20 min was determined as 42%.
At ABCB1 (P-glycoprotein), `Cc1cc(C)c2c(c1)c(=O)c1ccccc1n2CCCCl` came in with an inhibition at 20 min of 28%.
With `Cc1cc(C)c2c(c1)c(=O)c1ccccc1n2CCCN1CCN(C)CC1`, the “fold change (FC)” value in series [1] came to 4.75. Moreover, the figures for the pIC50 in the series with NCI/ADR-RES and in the series on MCF7 were 4.27 and 4.30, respectively. In addition, the inhibition at 20 min on ABCB1 (P-glycoprotein) worked out at 46%.
In the case of `CCN(CC)CCCCn1c2ccccc2c(=O)c2cc(C)cc(C)c21`, the “inhibition (INH)” value in series [1] is on record as “Active”. Also, the negative logarithm of the IC50 (pIC50) is 5.04 in the series on NCI/ADR-RES and 5.08 in the series with MCF7. The inhibition at 20 min at ABCB1 (P-glycoprotein) was found to be 54%.
Take `CCN(CC)CCCn1c2ccccc2c(=O)c2cc(C)cc(C)c21`: the “fold change (FC)” value in series [1] was 10.48. The pIC50 is 4.47 in the series on NCI/ADR-RES and 4.54 with MCF7. Moreover, the inhibition at 20 min on ABCB1 (P-glycoprotein) is 36%.
Consider `Cc1cc(C)c2c(c1)c(=O)c1ccccc1n2CCCCN1CCN(CCO)CC1`, for which the “inhibition (INH)” value in series [1] is “Active”. In addition, the pIC50 is 5.59 with NCI/ADR-RES and 5.70 with MCF7. The same compound displayed an inhibition at 20 min on ABCB1 (P-glycoprotein) of 58%.
For the compound `Cc1cc(C)c2c(c1)c(=O)c1ccccc1n2CCCN1CCN(CCO)CC1`, the “fold change (FC)” value in series [1] is 16.74. In addition, the results for the pIC50 in the series with NCI/ADR-RES and in the series with MCF7 were 4.82 and 4.92, respectively. This compound yielded an inhibition at 20 min at ABCB1 (P-glycoprotein) of 52%.
For the compound `Cc1cc(C)c2[nH]c3ccccc3c(=O)c2c1`, the “fold change (FC)” value in series [1] is 1.4. For the same compound, the pIC50 in the series with NCI/ADR-RES is 4.09; with MCF7, 4.10. Besides, at ABCB1 (P-glycoprotein), the inhibition at 20 min is 33%.
As to `Cc1cc(C)c2c(c1)c(=O)c1ccccc1n2CCCN1CCCCC1`, in series [1], the “fold change (FC)” value amounted to 7.17. Further, the pIC50 was 4.21 in the series on NCI/ADR-RES and 4.24 in the series with MCF7. Further, at ABCB1 (P-glycoprotein), the inhibition at 20 min was found to be 34%.
For `Cc1cc(C)c2c(c1)c(=O)c1ccccc1n2CCCCN1CCOCC1`, the “inhibition (INH)” value in series [1] is “Active”. The negative-log IC50 (pIC50) in the series with NCI/ADR-RES is 4.66; in the series on MCF7, 4.70. The inhibition at 20 min on ABCB1 (P-glycoprotein) was 36%.
With `Cc1cc(C)c2c(c1)c(=O)c1ccccc1n2CCCN(CCO)CCO`, the “fold change (FC)” value in series [1] came to 9.7. Moreover, the pIC50 was 4.64 in the series on NCI/ADR-RES and 4.72 in the series with MCF7. For the same compound, the inhibition at 20 min at ABCB1 (P-glycoprotein) is 40%.
As to `Cc1cc(C)c2c(c1)c(=O)c1ccccc1n2CCCN1CCOCC1`, the “fold change (FC)” value in series [1] came to 6.4. For the same compound, the pIC50 in the series on NCI/ADR-RES was 4.19; in the series with MCF7, 4.23. Also, the inhibition at 20 min at ABCB1 (P-glycoprotein) worked out at 26%.
As to `Cc1cc(C)c2c(c1)c(=O)c1ccccc1n2CCCCN1CCN(C)CC1`, the negative logarithm of the IC50 (pIC50) in the series on NCI/ADR-RES was 4.79; with MCF7, 4.84. The inhibition at 20 min on ABCB1 (P-glycoprotein) came out at 43%.
For the compound `Cc1cc(C)c2c(c1)c(=O)c1ccccc1n2CCCCCl`, the inhibition at 20 min at ABCB1 (P-glycoprotein) stood at 36%.
Regarding `COc1cccc2c1C(=O)c1c(O)c3c(c(O)c1C2=O)C[C@@](O)(C(C)=O)C[C@@H]3O[C@H]1C[C@H](N)[C@H](O)[C@H](C)O1` [DAUNORUBICIN], the negative-log IC50 (pIC50) in the series on NCI/ADR-RES is 5.15.
Turning to `COc1ccc(CCN(C)CCCC(C#N)(c2ccc(OC)c(OC)c2)C(C)C)cc1OC` (stereo unspecified) [VERAPAMIL], at ABCB1 (P-glycoprotein), the inhibition at 20 min is 61%.
As to `CC[C@]1(O)C[C@@H]2CN(CCc3c([nH]c4ccccc34)[C@@](C(=O)OC)(c3cc4c(cc3OC)N(C)[C@H]3[C@@](O)(C(=O)OC)[C@H](OC(C)=O)[C@]5(CC)C=CCN6CC[C@]43[C@@H]65)C2)C1` [VINBLASTINE], the pIC50 in the series with NCI/ADR-RES is 7.16 to 7.97; with MCF7 it was 8.49 to 8.52.
